According to PubChem BioAssay AID488779 (The Scripps Research Institute Molecular Screening Center, 2010):
Calls of active or inactive are those of the source.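 How the source made its calls: active means SF-1 luciferase reporter signal in cells inhibited by more than 25%; inactive means the rest.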

target: Steroidogenic factor 1 (Homo sapiens) (UniProt Q13285); assay: SF-1 inhibition in luciferase reporter cells, confirmation, selectivity assay for LRH1 inverse agonist project, cell-based, luminescence, powder samples, single concentration (AID 488779); conditions: HEK293T SF-1 5xSFRE luciferase reporter, 20 h; at 5 µM; hits give high values
Sequence (Q13285 whole entry, looked up): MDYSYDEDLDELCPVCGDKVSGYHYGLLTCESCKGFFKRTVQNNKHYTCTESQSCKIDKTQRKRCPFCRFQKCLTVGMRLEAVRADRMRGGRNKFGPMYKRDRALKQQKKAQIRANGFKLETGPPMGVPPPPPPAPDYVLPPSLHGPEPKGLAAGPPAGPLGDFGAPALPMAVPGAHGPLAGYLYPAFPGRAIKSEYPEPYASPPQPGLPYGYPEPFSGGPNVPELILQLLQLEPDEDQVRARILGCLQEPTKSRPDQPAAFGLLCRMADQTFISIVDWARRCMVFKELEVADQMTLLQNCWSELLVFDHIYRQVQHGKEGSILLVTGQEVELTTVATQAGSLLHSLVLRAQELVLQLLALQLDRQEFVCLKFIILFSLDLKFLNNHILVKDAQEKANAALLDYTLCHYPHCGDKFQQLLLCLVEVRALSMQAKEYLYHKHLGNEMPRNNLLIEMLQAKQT
How it was run: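 Assay system – HEK293T cells with SF-1 and SFRE-luciferase reporter · Dosing – single nominal dose of 5 µM test compound · Timing – 20 h compound exposure · Detection – luciferase luminescence · Read-out basis – percent inhibition of luminescence from average fold change versus DMSO-treated cells · Benchmarks – DMSO-treated cells as vehicle reference · Replicates – triplicate wells per compound, averaged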

| Structure (SMILES) | inhibition |
| --- | --- |
| CC(C)Cn1c(=O)cc(N2CCN(c3cccc(C(F)(F)F)c3)CC2)[nH]c1=O | -95% (inactive) |
| O=c1cc(N2CCN(c3ccnc4cc(Cl)ccc34)CC2)[nH]c(=O)n1C1CCCCC1 | 11% (inactive) |
| CCn1c(=O)cc(N2CCN(c3ccccc3)CC2)[nH]c1=O | 7% (inactive) |
| O=c1cc(N2CCN(c3ccccc3C(F)(F)F)CC2)[nH]c(=O)n1C1CCCCC1 | 5% (inactive) |
| O=c1cc(N2CCN(c3nc(-c4ccccc4)ns3)CC2)[nH]c(=O)n1C1CCCCC1 | 1% (inactive) |
| O=c1cc(N2CCN(c3cccc(C(F)(F)F)n3)CC2)[nH]c(=O)n1C1CCCCC1 | 9% (inactive) |
| O=c1cc(N2CCN(c3cccc(C(F)(F)F)c3)CC2)[nH]c(=O)n1C1CCCCC1 | -1% (inactive) |
| C=CCn1c(=O)cc(N2CCN(c3cccc(C(F)(F)F)c3)CC2)[nH]c1=O | -164% (inactive) |
| CCn1c(=O)cc(N2CCN(C(=O)c3ccco3)CC2)[nH]c1=O | 30% |
| CCn1c(=O)cc(N2CCN(Cc3ccccc3)CC2)[nH]c1=O | 27% |
| O=c1cc(N2CCN(c3cccc(C(F)(F)F)c3)CC2)[nH]c(=O)n1Cc1ccccc1 | 1% (inactive) |
| CCn1c(=O)cc(N2CCN(c3cccc(Cl)c3)CC2)[nH]c1=O | -10% (inactive) |
| N#CCn1c(N2CCN(c3cccc(C(F)(F)F)c3)CC2)cc(=O)n(C2CCCCC2)c1=O | 4% (inactive) |
| O=c1cc(N2CCN(c3cccc(C(F)(F)F)c3)CC2)[nH]c(=O)n1-c1ccccc1 | -3% (inactive) |
| C=CCn1c(N2CCN(c3cccc(C(F)(F)F)c3)CC2)cc(=O)n(C2CCCCC2)c1=O | -24% (inactive) |
| O=c1cc(N2CCN(c3ccccc3)CC2)[nH]c(=O)n1Cc1ccc(F)cc1 | -18% (inactive) |
| Cn1c(=O)cc(N2CCN(c3cccc(Cl)c3)CC2)[nH]c1=O | -2% (inactive) |
| Cn1c(=O)cc(N2CCN(c3ccc(F)cc3)CC2)[nH]c1=O | -2% (inactive) |
| CC1CCN(c2cc(=O)n(Cc3ccc(F)cc3)c(=O)[nH]2)CC1 | 0% (inactive) |
| CCn1c(=O)cc(N2CCN(c3cccc(C(F)(F)F)c3)CC2)[nH]c1=O | -81% (inactive) |
| O=c1cc(N2CCN(c3cccc(Cl)c3)CC2)[nH]c(=O)[nH]1 | 2% (inactive) |
| CCn1c(=O)cc(N2CCN(c3ccc(F)cc3)CC2)[nH]c1=O | 10% (inactive) |
| O=c1cc(N2CCN(c3ccc(C(F)(F)F)cc3)CC2)[nH]c(=O)n1C1CCCCC1 | 1% (inactive) |
| O=c1cc(N2CCN(c3cc(C(F)(F)F)ccn3)CC2)[nH]c(=O)n1C1CCCCC1 | -83% (inactive) |
| O=c1cc(N2CCN(C(c3ccccc3)c3ccccc3)CC2)[nH]c(=O)n1C1CCCCC1 | -8% (inactive) |
| O=c1cc(N2CCN(c3cccc(C(F)(F)F)c3)CC2)n(Cc2ccccc2)c(=O)n1C1CCCCC1 | 3% (inactive) |
| O=c1cc(N2CCN(Cc3ccc4c(c3)OCO4)CC2)[nH]c(=O)n1C1CCCCC1 | 24% |

Continued, values first:

| inhibition | Structure (SMILES) |
| --- | --- |
| -23% (inactive) | O=c1cc(N2CCN(c3cccc(Br)c3)CC2)[nH]c(=O)n1C1CCCCC1 |
| -3% (inactive) | O=c1cc(N2CCN(c3cccc(Cl)n3)CC2)[nH]c(=O)n1C1CCCCC1 |
| 6% (inactive) | O=C(c1ccco1)N1CCN(c2cc(=O)n(C3CCCCC3)c(=O)[nH]2)CC1 |
| 13% (inactive) | O=c1cc(N2CCN(c3ncccc3Cl)CC2)[nH]c(=O)n1C1CCCCC1 |
| -7% (inactive) | O=c1cc(N2CCN(c3ccccn3)CC2)[nH]c(=O)n1C1CCCCC1 |
| -49% (inactive) | O=c1cc(N2CCN(c3ccc(F)cc3F)CC2)[nH]c(=O)n1C1CCCCC1 |
| -4% (inactive) | Cc1cc(C)cc(N2CCN(c3cc(=O)n(C4CCCCC4)c(=O)[nH]3)CC2)c1 |
| 23% (inactive) | O=c1cc(N2CCCCC2)[nH]c(=O)n1C1CCCCC1 |
| -5% (inactive) | CC1CCN(c2cc(=O)n(C3CCCCC3)c(=O)[nH]2)CC1 |
| 9% (inactive) | O=c1cc(N2CCC(Cc3ccccc3)CC2)[nH]c(=O)n1C1CCCCC1 |
| -9% (inactive) | O=c1cc(N2CCN(c3cc(Cl)cc(Cl)c3)CC2)[nH]c(=O)n1C1CCCCC1 |
| 7% (inactive) | Cc1ccc(C)n1CCN1CCN(c2cc(=O)n(C3CCCCC3)c(=O)[nH]2)CC1 |
| -4% (inactive) | O=c1cc(N2CCN(Cc3ccc(Cl)cc3)CC2)[nH]c(=O)n1C1CCCCC1 |
| 5% (inactive) | O=c1cc(N2CCN(c3cccc(Cl)c3)CC2)[nH]c(=O)n1C1CCCCC1 |
| 19% (inactive) | CCOC(=O)N1CCN(c2cc(=O)n(C3CCCCC3)c(=O)[nH]2)CC1 |
| -12% (inactive) | Cc1ccc(Cl)cc1N1CCN(c2cc(=O)n(C3CCCCC3)c(=O)[nH]2)CC1 |
| 6% (inactive) | COC(=O)C1CCN(c2cc(=O)n(C3CCCCC3)c(=O)[nH]2)CC1 |

| inhibition | Structure (SMILES) |
| --- | --- |
| 0% (inactive) | O=c1cc(N2CCOCC2)[nH]c(=O)n1C1CCCCC1 |
| 9% (inactive) | O=c1cc(N2CCN(CCN3CCOCC3)CC2)[nH]c(=O)n1C1CCCCC1 |
| 5% (inactive) | COc1ccc(N2CCN(c3cc(=O)n(C4CCCCC4)c(=O)[nH]3)CC2)cc1 |
| -19% (inactive) | O=c1cc(N2CCN(c3ccccc3Cl)CC2)[nH]c(=O)n1C1CCCCC1 |
| -3% (inactive) | O=c1cc(N2CCN(c3ccccc3)CC2)[nH]c(=O)n1C1CCCCC1 |
| 9% (inactive) | O=c1cc(N2CCN(C3CCCCC3)CC2)[nH]c(=O)n1C1CCCCC1 |
| 5% (inactive) | O=c1cc(N2CCCC2)[nH]c(=O)n1C1CCCCC1 |
| 2% (inactive) | O=C(c1ccccc1)N1CCN(c2cc(=O)n(C3CCCCC3)c(=O)[nH]2)CC1 |
| -13% (inactive) | C=CCN1CCN(c2cc(=O)n(C3CCCCC3)c(=O)[nH]2)CC1 |
| 3% (inactive) | O=c1cc(N2CCN(c3cccc(Cl)c3Cl)CC2)[nH]c(=O)n1C1CCCCC1 |
| -112% (inactive) | O=c1cc(N2CCN(c3cccc(F)c3)CC2)[nH]c(=O)n1C1CCCCC1 |
| 5% (inactive) | CCN1CCN(c2cc(=O)n(C3CCCCC3)c(=O)[nH]2)CC1 |
| -14% (inactive) | O=c1cc(N2CCN(c3nccc4occc34)CC2)[nH]c(=O)n1C1CCCCC1 |
| 5% (inactive) | O=c1cc(N2CCN(c3ncccc3C(F)(F)F)CC2)[nH]c(=O)n1C1CCCCC1 |
| 23% (inactive) | O=c1cc(N2CCc3ccccc32)[nH]c(=O)n1C1CCCCC1 |
| -2% (inactive) | O=c1cc(N2CCN(c3ccc(F)cc3)CC2)[nH]c(=O)n1C1CCCCC1 |
